# Source: PubChem BioAssay
# The sample as a whole holds a higher share of hits than the screen did.
# HCT116 bCat-KO: primary screen for growth suppressors in beta-catenin knockout HCT116 cells (colon tumor, human); HCT116 beta-catenin knockout viability, CellTiter-Glo, 60 h; hits give low values; viability, % at 10 µM; 1.5% of 140,000 active;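 active = viability at or under a set limit, the compound median less 4 SD, cut at about 6% in these data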;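 note: 0% = Hyamine 1622 control at 20 µM and 100% = untreated cell control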
# HUVEC inhibit: inhibitors of HUVEC proliferation, primary screen, cell-based, 384-well; CellTiter-Glo luminescence, 72 h; hits give low values; viability, % at 10 µM (by protocol); 1.1% of 86,000 active; AID 648, 2007;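 active = viability at or below 30%; inactive = viability above 30%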;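 note: 100% = median luminescence of DMSO-only cell control wells on each plate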
# Lung fibro prol: antiproliferative effect on LL 47 fibroblasts – human, LL 47 cells, CellTiter-Glo luminescence, primary screen. LL 47 human lung fibroblast viability, ATP luminescence; hits give low values. viability, % at 10 µM. 1.1% of 85,000 active. AID 719, 2007;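 active = viability at or below 50% in the single dose screen; inactive = viability above 50%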;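 note: compound exposure lasted 72 h before the ATP readout; 100% = median luminescence of untreated cell-only wells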
#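 Benchmarks: Cell-only wells, no compound | Test system: LL 47 human lung fibroblasts, passage 12 or lower | Input: 1,150 cells/well | Measured by: CellTiter-Glo luminescence measuring cellular ATP | Medium: IMEM, 15% FBS supplement | Schedule: Overnight attachment after seeding, then 72 h compound exposure at 37 °C | Doses: Compound addition at 0.1% DMSO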
# PTK2B oligo ant: antagonists of Pyk2 self-association, primary screen, Q293 cells, FERM NanoBiT luminescence, HTS; Protein-tyrosine kinase 2-beta (Homo sapiens), Q14289; z-score (the deposit names both 25 µM and 10 µM); hits give low values; 0.83% of 99,000 active;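 active = Z-score of -3 or lower, scaled per plate to the spread of control and sample wells; inactive = z-score above -3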;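 note: negative z-score means lost luminescence so less FERM oligomerization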
# Target sequence (Q14289 whole entry, looked up): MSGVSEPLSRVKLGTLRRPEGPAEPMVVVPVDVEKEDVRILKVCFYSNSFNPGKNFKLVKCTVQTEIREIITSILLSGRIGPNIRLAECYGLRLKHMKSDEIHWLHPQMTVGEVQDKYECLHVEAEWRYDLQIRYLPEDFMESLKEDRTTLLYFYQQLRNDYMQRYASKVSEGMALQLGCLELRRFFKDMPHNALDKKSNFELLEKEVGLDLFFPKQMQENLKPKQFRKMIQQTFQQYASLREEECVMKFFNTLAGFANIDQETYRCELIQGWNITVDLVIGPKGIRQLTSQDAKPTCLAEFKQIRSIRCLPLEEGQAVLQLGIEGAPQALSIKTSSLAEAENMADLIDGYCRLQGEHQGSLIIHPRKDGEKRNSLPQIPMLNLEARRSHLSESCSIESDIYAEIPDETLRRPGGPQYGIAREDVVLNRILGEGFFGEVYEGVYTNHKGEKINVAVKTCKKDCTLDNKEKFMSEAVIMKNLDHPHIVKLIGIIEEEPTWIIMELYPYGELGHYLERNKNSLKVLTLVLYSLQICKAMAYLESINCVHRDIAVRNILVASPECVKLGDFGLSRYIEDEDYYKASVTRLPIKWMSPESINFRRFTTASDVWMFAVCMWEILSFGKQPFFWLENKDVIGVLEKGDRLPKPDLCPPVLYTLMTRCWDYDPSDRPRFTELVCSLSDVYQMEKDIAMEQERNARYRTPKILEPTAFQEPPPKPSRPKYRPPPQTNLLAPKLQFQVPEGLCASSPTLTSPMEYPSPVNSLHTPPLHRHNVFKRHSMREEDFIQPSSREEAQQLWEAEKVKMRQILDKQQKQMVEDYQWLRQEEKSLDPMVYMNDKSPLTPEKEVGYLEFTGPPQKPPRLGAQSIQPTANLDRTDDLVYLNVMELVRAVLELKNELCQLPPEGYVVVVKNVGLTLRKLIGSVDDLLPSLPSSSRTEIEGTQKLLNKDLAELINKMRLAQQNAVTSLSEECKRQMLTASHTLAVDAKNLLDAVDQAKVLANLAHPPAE
# H69AR growth 86K: proliferation blockers of H69AR lung cancer cells, primary screen, cell-based, human, 86K library. H69AR lung tumor viability, ATP luminescence, 72 h; hits give low values. 6% of 85,000 active. viability, % at 10 µM. AID 598, 2007;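 active = viability at or below 40%; inactive = viability above 40%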;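 note: multidrug resistant small cell line overexpressing MRP-1 efflux transporter; 100% = mean luminescence of untreated control wells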
# PTEN del growth: growth suppression of PTEN-null HCT116, primary screen, cell-based, CellTiter-Glo. HCT116 PTEN-null viability, 60 h; hits give low values. 1.2% of 140,000 active. viability, % at 10 µM;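 active = viability at or below a set limit, 4 SD under the median of all tested compounds, cut at about 3.7% in these data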;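 note: PTEN knockout HCT116 line with beta catenin targeted HCT116 as companion control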
# * marks the source's active call; other numbers are inactive results; x = not tested or not shown.
SMILES,HCT116 bCat-KO,HUVEC inhibit,Lung fibro prol,PTK2B oligo ant,H69AR growth 86K,PTEN del growth
CC(=O)N1CCc2cc(S(=O)(=O)N3CCOCC3)ccc21,92,102,106,0.93,95,96
c1ccc(-c2cc(-c3nc(-c4cccnc4)no3)c3ccccc3n2)cc1,x,83,107,x,12*,x
COc1ccc(/C=N/N=C2\SC(CC(=O)O)C(=O)N2c2ccccc2)cc1 (stereo not drawn),93,x,x,x,x,103
CCC(C)NC(=O)COc1ccccc1[N+](=O)[O-] (stereo not drawn),99,x,x,x,x,96
COc1ccc(N2CCN(C(=O)CN3CCN(C(c4ccccc4)c4ccccc4)CC3)CC2)cc1,88,x,x,x,x,85
Cc1ccc(-c2nn(C)c(=O)c3ccccc23)cc1CNC(=O)CN1CCOCC1,93,101,94,4,64,91
CCN1C(=O)/C(=C/N(C(C)=O)c2ccccc2)N(c2ccccc2)C1=S,34,80,68,-0.23,16*,31
Cc1ccc(S(=O)(=O)CCSc2nc(C)cc(C(F)(F)F)c2C#N)cc1,30,63,106,-0.59,1.6*,29
O=C(Nc1ncnc2sc3c(c12)CCC3)c1ccco1,100,92,88,0.72,89,97
CCOc1cc(/C=N/NC(=O)C(=O)NC)cc(Br)c1O,84,x,x,x,x,93
CCCCCCc1cc2cc(C(=O)NC)c(=N)oc2cc1O,9,x,x,-2.2,x,4
CC(OC(=O)c1ccc([N+](=O)[O-])s1)C(=O)Nc1ncc(Cl)cc1Cl (stereo not drawn),82,x,x,x,x,91
CCOC(=O)CSc1nc(C(C)(C)C)cc(C(F)(F)F)c1C#N,93,102,99,-0.49,82,92
CC(OC(=O)c1cccc(NS(C)(=O)=O)c1)C(=O)Nc1ccc(N2CCOCC2)cc1 (stereo not drawn),85,96,107,0.56,94,84
CC12CCC(c3c(C(=O)Nc4nccs4)nn(-c4ccccc4)c31)C2(C)C (stereo not drawn),1.4*,100,69,-2.5,20*,1.6*
CC(C)c1ccc(O)c(NC(=O)c2ncn[nH]2)c1,95,97,100,-0.02,82,92
CCN1CCc2c(sc(NC(=O)Nc3ccc(Cl)c(Cl)c3)c2C(N)=O)C1,14,x,x,-0.3,x,3.8*
Cc1ccc(C(=O)Oc2oc(-c3ccco3)nc2C=Nc2ccccc2)cc1,93,69,90,x,39*,92
COc1ccc(NC(=O)C2=C(C)C(=O)OC23CCC(C)CC3)c(OC)c1 (stereo not drawn),95,82,92,x,97,84
COC(=O)C1=C(C)NC(C)=C(C(=O)OC)C1c1ccc2ccccc2n1,95,92,101,-0.15,100,90
COc1ccc(NC2=Nc3cccc4cccc2c34)cc1,98,x,x,x,x,77
COc1ccccc1N(C(=O)c1cncc(Br)c1)c1nc(-c2ccc(C)cc2)cs1,74,x,x,x,x,74
O=C(Nc1nnc(-c2ccccc2SCc2ccccc2F)s1)Nc1ccccc1F,1.3*,66,26*,-0.28,16*,1.4*
CCc1nnc(NC(=O)c2ccc(S(=O)(=O)N3CCCc4ccccc43)cc2)o1,18,58,67,-1.5,20*,14
NC(N)=N/N=C/c1ccc(OCc2ccc(Cl)cc2)cc1,1.5*,x,x,-1.2,x,1.5*
SMILES,HCT116 bCat-KO,HUVEC inhibit,Lung fibro prol,PTK2B oligo ant,H69AR growth 86K,PTEN del growth
CCc1ccc(/C=C/C(=O)c2ccc(S(=O)(=O)N(C)C)cc2)cc1,13,x,x,x,x,15
COc1cc(C(=O)Nc2ccccc2-c2nnn(CC(N)=O)n2)cc(OC)c1OC,104,x,x,-0.18,x,108
CCc1nn(C(C)C(=O)NCCN2CCN(c3cccc(C)c3C)CC2)c(=O)c2cc3occc3n12 (stereo not drawn),2.5*,x,x,0.6,x,5
Cc1sc(NC(=O)c2ccco2)c(C(c2cccnc2)N2CCC(C)CC2)c1C (stereo not drawn),15,90,87,-4.3*,83,28
CN(C)c1ccc(-c2nn3c(-c4ccc(Cl)cc4)nnc3s2)cc1,97,88,100,1,87,96
N#CC1=C2SCC(O)(c3ccccc3)N2C(=O)CC1c1ccccc1F (stereo not drawn),27,37,60,-3*,15*,26
Cn1cnnc1SCC(=O)NN(c1ccccc1)c1ccccc1,92,x,x,x,x,90
O=C(Nc1nnc(-c2ccc3c(c2)CCCC3)o1)c1ccc(Cl)cc1Cl,50,29*,89,x,52,52
COc1cccc(C2=CC(c3ccc(N(C)C)cc3)n3nnnc3N2)c1 (stereo not drawn),20,75,89,-1,15*,23
C=CCn1c(SCN2C(=O)c3ccccc3C2=O)nc2ccc(Cl)cc2c1=O,92,x,x,x,x,94
CCN(CC)CCNc1ccc(CO)c2sc3ccccc3c(=O)c12,1.9*,x,x,x,x,1.9*
CCOC(=O)c1cc2sc(C)cc2n1CC(=O)N1CCOCC1,94,108,102,-0.06,102,92
Cc1ccc(C(=O)CSc2cnc3ccccc3n2)cc1C,94,x,x,x,x,93
O=C(CSc1nc(-c2ccco2)cc(C(F)(F)F)n1)NC1CCCC1,95,100,94,x,90,91
O=C(C1CCCO1)N1CCN(C(=S)Nc2ccccc2F)CC1 (stereo not drawn),88,x,x,x,x,101
Cc1nc2c(-c3ccccc3)c(C)nn2c(C)c1CCC(=O)NCc1ccco1,95,93,93,x,66,103
Cn1c(C(=O)N2CCCC(C(=O)NCCCSC3CCCCC3)C2)cc2sccc21 (stereo not drawn),71,71,94,-0.64,29*,67
CCOc1ccccc1NC(=S)N(Cc1cc2ccc(C)cc2[nH]c1=O)CC1CCCN1CC (stereo not drawn),2.5*,x,x,x,x,1.2*
NC(N)=N/N=C/c1ccc(OCc2ccccc2)cc1,1.7*,x,x,0.86,x,1.8*
COc1ccc(-c2cc(C(=O)Nc3c(Cl)cc(Cl)cc3Cl)c3ccccc3n2)cc1OC,2.1*,x,x,0.04,x,1.8*
Cc1ccc(C(=O)c2cc(C)sc2NC(=O)CN2CCN(C(=O)c3ccco3)CC2)cc1,68,70,86,-2,28*,71
N#C/C(=C/c1ccc(Br)o1)C(N)=O,74,87,96,-1.1,33*,86
COc1cc2c(cc1NC(=O)c1cc(-c3ccccn3)nc3ccccc13)oc1ccccc12,6.1*,x,x,x,x,5
